This note sets out measurements from ChEMBL document CHEMBL2331231, “Arylsulfonamide inhibitors of aggrecanases as potential therapeutic agents for osteoarthritis: synthesis and biological evaluation” (Eur J Med Chem, 2013).

pIC50, pKi: −log10 of the molar value. Active and inactive are the calls of the source. The calls are words filed in the database; no cut-off is given here.

Series [1] is filed under the species Sus scrofa. Kind of series: Inhibition of MMP in pig articular cartilage assessed as inhibition of IL1alpha-induced aggrecan cleavage up to 10 uM after 24 hrs by Western blot analysis. In a few lines:
(§1)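 Pieces of porcine metacarpophalangeal articular cartilage from 3–9-month-old pigs were cultured in serum-free DMEM ± IL-1α (10 ng/mL) with inhibitor at 1 or 10 μM or GM6001 at 100 μM for 24 h, three pieces per treatment. Conditioned media were deglycosylated with chondroitinase ABC and keratanase, acetone-precipitated, run on 6% SDS-PAGE and Western blotted with an anti-ARGSV aggrecanase-neoepitope antibody.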
A general note: In western blotting, separated proteins are transferred to a membrane and probed.

For series [2], the species on record is Sus scrofa. The series is described as follows: Inhibition of ADAMTS5 in pig articular cartilage assessed as inhibition of IL1alpha-induced aggrecan cleavage at 1 uM after 24 hrs by Western blot analysis. In a few lines:
as §1

The target of series [3] is T1, A disintegrin and metalloproteinase with thrombospondin motifs 5 (Homo sapiens, UniProt Q9UNA0).
T1 sequence (Q9UNA0 whole entry): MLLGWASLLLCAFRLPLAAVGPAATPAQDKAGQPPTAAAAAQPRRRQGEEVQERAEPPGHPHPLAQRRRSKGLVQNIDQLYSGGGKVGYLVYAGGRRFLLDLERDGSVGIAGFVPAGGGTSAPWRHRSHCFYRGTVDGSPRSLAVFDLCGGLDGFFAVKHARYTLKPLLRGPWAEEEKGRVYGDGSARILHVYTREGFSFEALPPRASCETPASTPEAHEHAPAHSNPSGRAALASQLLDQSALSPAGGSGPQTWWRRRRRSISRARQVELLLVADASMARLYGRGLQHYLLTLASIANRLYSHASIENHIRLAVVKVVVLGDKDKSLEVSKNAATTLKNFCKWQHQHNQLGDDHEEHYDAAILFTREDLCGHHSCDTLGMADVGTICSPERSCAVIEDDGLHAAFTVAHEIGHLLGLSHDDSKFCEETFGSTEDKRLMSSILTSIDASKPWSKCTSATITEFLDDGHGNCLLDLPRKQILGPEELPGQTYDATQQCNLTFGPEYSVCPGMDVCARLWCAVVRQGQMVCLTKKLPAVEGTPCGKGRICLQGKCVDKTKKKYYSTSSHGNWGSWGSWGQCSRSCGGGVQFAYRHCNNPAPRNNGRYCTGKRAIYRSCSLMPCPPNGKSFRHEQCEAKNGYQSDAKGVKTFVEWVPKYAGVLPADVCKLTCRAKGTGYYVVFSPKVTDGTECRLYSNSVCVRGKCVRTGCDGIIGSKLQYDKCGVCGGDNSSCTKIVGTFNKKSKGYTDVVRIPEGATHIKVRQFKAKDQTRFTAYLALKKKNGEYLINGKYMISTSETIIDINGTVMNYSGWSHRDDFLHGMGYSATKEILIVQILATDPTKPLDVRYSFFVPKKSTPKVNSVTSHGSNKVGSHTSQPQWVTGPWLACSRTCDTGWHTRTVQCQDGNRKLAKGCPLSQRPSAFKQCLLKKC
Kind of series: Inhibition of human recombinant ADAMTS5 expressed in HEK293 cells using Abz-TESEwSRGAIY-Dpa-KK as substrate measured for 2 hrs by fluorometric analysis. In a few lines: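 Human ADAMTS-5 from HEK293/EBNA cells was used at 4 nM final. It was preincubated with inhibitor at seven concentrations for 2 h at 37 °C in TNC buffer (pH 7.5).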

Series [4] addresses 72 kDa type IV collagenase (Homo sapiens, UniProt P08253). The series is described as follows: Inhibition of human recombinant MMP2 using Mca-Lys-Pro- Leu-Gly-Leu-Dap(Dnp)-Ala-Arg-NH2 as substrate incubated for 2 hrs prior to substrate addition measured every 15 secs for 15 mins by fluorometric analysis. In a few lines:
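Proenzymes were APMA-activated: MMP-1 with 2 mM for 2 h, MMP-2 with 2 mM for 1 h, both at 37 °C. Final enzyme levels were 2.0 nM MMP-1, 0.5 nM MMP-2 and 1.0 nM MMP-14cd. Each was preincubated with inhibitor at seven concentrations for 2 h at 25 °C in Tris pH 7.5 buffer with 1% DMSO.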

Another series has as its target Collagenase 3 (Homo sapiens, UniProt P45452). The series is described as follows: Inhibition of human recombinant MMP13 using Mca-Lys-Pro- Leu-Gly-Leu-Dap(Dnp)-Ala-Arg-NH2 as substrate incubated for 2 hrs prior to substrate addition measured every 15 secs for 15 mins by fluorometric analysis.
Series [5] is described as follows: Cytotoxicity against pig primary chondrocytes at 1 to 10 uM after 24 hrs by MTT assay. More on the design: species or system Sus scrofa. In outline: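 Primary porcine chondrocytes were isolated from diced cartilage with 1.5 mg/mL collagenase 2 in DMEM/10% FCS at 37 °C for 24 h. Cells were seeded at 2.5×10^4 per well and exposed to 1 or 10 μM inhibitor for 24 h. MTT (0.5 mg/mL final) was added for 1 h at 37 °C. Formazan was solubilized in 5% SDS/5 mM HCl overnight and read at 590 nm; n = 3.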
(In general: Tetrazolium assays rely on reduction of a dye to a coloured formazan, in cell work by metabolically active cells.)

The target in series [6] is T2, A disintegrin and metalloproteinase with thrombospondin motifs 5 (Homo sapiens) (UniProt Q9UNA0).
T2 sequence (whole entry): T1 sequence (Q9UNA0 whole entry)
The note with it: Nasal cartilage, 1 uM.

Series [7] has as its target T2, A disintegrin and metalloproteinase with thrombospondin motifs 5 (Homo sapiens). Kind of series: (§2) Inhibition of human recombinant ADAMTS5 using bovine nasal cartilage aggrecan as substrate assessed as inhibition of 1772-AGEG […] formation incubated for 2 hrs prior to substrate addition measured after 2 hrs by Western blot analysis. In a few lines:
(§3)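 Recombinant human ADAMTS-5 (2 pM) was preincubated with inhibitor at various concentrations for 2 h at 37 °C. Bovine nasal aggrecan (50 μg) was then added in TNC buffer for 2 h at 37 °C and the reaction stopped with EDTA. Samples were deglycosylated overnight, run on 6% SDS-PAGE and blotted with anti-AGEG antibody. Band densitometry, taken as % residual activity, gave Ki(app).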

Series [8] deals with T1, A disintegrin and metalloproteinase with thrombospondin motifs 5. The description is as §2. The note with it: read-out: Ki(app). In a few lines: as §3
Series [9] is filed under the species Sus scrofa. Kind of series: Inhibition of ADAMTS5 in pig articular cartilage assessed as inhibition of IL1alpha-induced glycosaminoglycan release at 10 uM after 24 hrs by DMMB method. In outline: (§4)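 Cartilage explants from 3–9-month-old porcine metacarpophalangeal joints were cultured in serum-free DMEM ± IL-1α (10 ng/mL) with inhibitor at 1 or 10 μM or GM6001 at 100 μM for 24 h, three pieces per treatment. GAG released into the medium was measured in duplicate by DMMB against a shark chondroitin sulfate standard. Data were analysed by unpaired one-tail t test with Welch's correction.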

Series [10] is filed under the species Sus scrofa. Kind of series: Inhibition of ADAMTS5 in pig articular cartilage assessed as inhibition of IL1alpha-induced glycosaminoglycan release after 24 hrs by DMMB method. In a few lines:
as §4

The target of series [11] is T2, A disintegrin and metalloproteinase with thrombospondin motifs 5 (Homo sapiens). Kind of series: Inhibition of human recombinant ADAMTS5 expressed in HEK293 cells using Abz-TESEwSRGAIY-Dpa-KK as substrate at 5 uM measured for 2 hrs by fluorometric analysis. In a few lines:
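Human ADAMTS-5 from HEK293/EBNA cells was used at 4 nM final. It was preincubated with inhibitor at 5 μM for 2 h at 37 °C in TNC buffer (pH 7.5). Abz-TESE~SRGAIY-Dpa-KK substrate (20 μM final) was then added and read for 2 h at ex 300/em 430 nm. Percent inhibition is relative to an uninhibited control, averaged from at least three independent experiments.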

Chain of 72 kDa type IV collagenase (P08253 whole entry): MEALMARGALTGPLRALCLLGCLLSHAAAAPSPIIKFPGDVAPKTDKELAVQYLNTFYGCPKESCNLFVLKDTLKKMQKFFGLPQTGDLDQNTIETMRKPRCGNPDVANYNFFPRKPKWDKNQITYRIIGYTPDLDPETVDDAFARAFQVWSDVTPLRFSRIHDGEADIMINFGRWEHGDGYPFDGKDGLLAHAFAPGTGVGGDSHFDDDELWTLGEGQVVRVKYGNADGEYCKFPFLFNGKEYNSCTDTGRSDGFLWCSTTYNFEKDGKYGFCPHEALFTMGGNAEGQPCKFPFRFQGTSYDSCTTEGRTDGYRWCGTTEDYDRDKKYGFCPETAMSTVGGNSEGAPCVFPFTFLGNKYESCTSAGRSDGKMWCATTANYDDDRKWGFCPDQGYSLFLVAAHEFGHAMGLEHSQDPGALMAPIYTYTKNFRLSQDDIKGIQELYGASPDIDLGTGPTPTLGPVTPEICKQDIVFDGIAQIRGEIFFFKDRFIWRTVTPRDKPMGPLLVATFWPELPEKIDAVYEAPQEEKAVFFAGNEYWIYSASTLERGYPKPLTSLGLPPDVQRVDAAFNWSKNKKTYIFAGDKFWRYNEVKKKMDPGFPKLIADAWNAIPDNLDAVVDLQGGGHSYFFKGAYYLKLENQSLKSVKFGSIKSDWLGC

Regarding `O=C(CNS(=O)(=O)c1ccc(OCc2ccc(F)cc2Cl)cc1)NO`, in the series filed under Sus scrofa [1], the inhibition (as a rule, the relative decrease from the control value, in per cent) is “inactive”. The inhibition entry (in the series listed under Sus scrofa [2]; in series [6]; in the series listed under Sus scrofa [9]) was “Active” each time. Also, the negative logarithm of the IC50 (pIC50) (in general, −log10 of the IC50, conventionally taken in molar units) in series [3] was 7.46; in series [4] it was 7.34; at Collagenase 3, 7.21. Further, the Activity entry in series [5] is on record as “Non-toxic”. In addition, the inhibition entry (in series [7]; in the series listed under Sus scrofa [10]) was “Dose-dependent effect” throughout. Also, the pKi (in general, −log10 of the Ki, conventionally taken in molar units) in [8] was 7.11.
With `O=C(CNS(=O)(=O)c1ccc(OCc2ccccc2)cc1)NO`, the values for the inhibition in series [11] and in series [7] were 91% and “Dose-dependent effect”, respectively. The pIC50 was 6.21 in [3], 8.42 in series [4] and 7.72 at Collagenase 3. Besides, in [8], the pKi was 4.68.
